# High-throughput results: PubChem, several laboratories
# A selection: hits, their analogues and other compounds. The true share with any hit is near 4.5%.
# NF-kB neuron act: raises NF-kB expression in human neuronal cells; NF-kB reporter expression; active compounds read high; fold change at 12.5 µM; 1.6% of 190,000 active; in the data active = fold change above about 3.3
# STAT1 activator: increases IFN-gamma driven STAT1 reporter signal | NIH 3T3 STAT1-luciferase reporter, luminescence; 100% = IFN-gamma alone, no compound | activation (% of control), % at 5.5 µM | 2.6% of 200,000 active;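 active = activation above the screen-wide mean activation plus 3 SD, cut at about 130% in these data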;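 also: raw ratio to IFN-gamma control signal so 100% means no change and 0% no light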
# PERK inh: inhibitors of human PERK kinase. 0.17% of 220,000 active. inhibition, % at 5.6 µM. Q9NZJ5. CHO PERK-DD fusion, SEAP luminescence translation reporter;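 active = inhibition above the mean inhibition of all tested compounds plus 3 SD, set separately per screening campaign, cut at about 2.9% in these data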;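 also: PERK kinase domain activated by AP20187 dimerizer at 100 nM; 0% = DMSO with dimerizer and 100% = rapamycin at 8.4 µM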
# MDM2 E3 inh: Mdm2 E3 ligase (human) inhibition. Q00987. cell-based MDM2 ubiquitination luciferase reporter, 2 h; 0 = plate control, 100 = twice control, blank-subtracted. signal enhancement, % at 5 µM. 0.11% of 210,000 active;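 active = signal enhancement of 30% or more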;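 also: luminescence tracks abundance of the self-degrading MDM2-luciferase fusion protein; higher signal means inhibition of MDM2 E3 ligase activity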
# Target sequence (Q00987 whole entry, looked up, the tested form may be a part): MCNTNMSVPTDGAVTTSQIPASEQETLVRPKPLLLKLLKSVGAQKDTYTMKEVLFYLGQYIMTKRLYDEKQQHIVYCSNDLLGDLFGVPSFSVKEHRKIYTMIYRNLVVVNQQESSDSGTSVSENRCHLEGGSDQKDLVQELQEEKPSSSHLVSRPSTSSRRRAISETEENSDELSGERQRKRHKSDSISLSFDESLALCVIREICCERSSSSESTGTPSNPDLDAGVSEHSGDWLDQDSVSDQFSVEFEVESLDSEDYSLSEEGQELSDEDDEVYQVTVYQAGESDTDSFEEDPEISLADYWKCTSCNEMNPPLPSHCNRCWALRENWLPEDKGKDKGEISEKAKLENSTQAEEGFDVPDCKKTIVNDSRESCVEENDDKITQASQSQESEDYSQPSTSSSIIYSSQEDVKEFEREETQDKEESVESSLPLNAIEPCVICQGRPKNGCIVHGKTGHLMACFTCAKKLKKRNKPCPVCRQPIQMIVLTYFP
#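 Buffer or medium: Cells held in DMEM | Assay system: Stable mammalian line carrying autodegrading MDM2–luciferase fusion reporter | Quantity: 2000 cells/well | Times: 4 h settle plus 2 h compound, 37 °C | Doses: One concentration, 5 µM, with 0.2% DMSO | Technique: Luminescence with SteadyLite reagent, 15 min at room temperature | Benchmarks: Plate controls and plate blanks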
# APP 5'UTR act: activates APP 5'UTR luciferase reporter; SH-SY5Y APP 5'UTR luciferase reporter, luminescence; zero percent = DMSO vehicle wells; activation, % at 2 µM; 1% of 190,000 active; AID 1276;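 active = activation above a set limit, based on mean plus 3 SD of controls, cut at about 140% in these data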
# AHR act: human AHR activation. P35869. AHR-responsive luciferase reporter cells, luminescence. activation, % at 5 µM. 2.5% of 320,000 active. AID 2796; in the data active = activation above about 47%;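 also: 0% = vehicle wells and 100% = reference agonist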
# * marks the source's active call; other numbers are inactive results; x = no result shown.
SMILES,NF-kB neuron act,STAT1 activator,PERK inh,MDM2 E3 inh,APP 5'UTR act,AHR act
COCCCNC(=S)Nc1cccc(S(=O)(=O)NC2=NCCC2)c1,1.3,100,0,-10,3,2
Fc1ccc(NC(=S)Nc2nccs2)cc1,9.1*,110,-1,-15,71,6
COc1ccccc1C(=O)NNC(=O)CCC(=O)NCc1ccccc1,x,x,x,x,x,32
O=C(c1ccccc1)n1ccc(-c2cnc(-c3ccccc3)s2)n1,6*,123,-1,-43,141*,-2
CCOC(=O)C(=O)NCC(c1cccs1)S(=O)(=O)c1ccc(Cl)cc1 (stereo not drawn),x,x,x,x,x,2
COc1ccccc1NC(=O)c1ccc(NC(=O)COC(=O)c2cncc(Br)c2)cc1,x,x,x,x,x,50*
Clc1ccc(/C=N/Nc2ncnc3nc[nH]c23)cc1,x,x,0,-16,x,66*
CC/C(=N\NC(=O)c1csc(C)c1C)c1cccs1,5.2*,138*,0,-9,80,23
Cc1csc2c(=O)sc(NC(=O)c3ccc(F)cc3)nc12,x,x,5.2*,-1,x,8
Cc1ccnc(NC(=O)c2sc3cc(Cl)ccc3c2Cl)c1,3.6*,111,1,-25,171*,10
CC(=O)Nc1ccc2nc(-c3ccccn3)[nH]c2c1,2.1,124,1,-19,72,35
Cc1cc(Nc2nc(Cl)c(Cl)cc2Cl)n(-c2ccccc2)n1,1.1,98,0,x,-16,68*
N#C/C(=C\c1cn[nH]c1-c1ccc(Cl)cc1)C(=O)NC1CC1,0.93,112,0,-6,-18,85*
Fc1cccc(F)c1CSc1nc2ccccc2[nH]1,7.2*,145*,1,-14,156*,6
O=C(N/C(=C/c1ccc([N+](=O)[O-])cc1)C(=O)N1CCOCC1)c1ccco1,x,x,x,x,x,-1
Cc1ccc(NC(=O)C2CCCN(C(=O)NCc3ccccc3)C2)c(C)c1 (stereo not drawn),x,x,x,x,x,-1
COc1ccc(NC(=O)CC2Nc3cc(C)c(C)cc3NC2=O)c([N+](=O)[O-])c1 (stereo not drawn),0.93,96,-1,-6,-2,61*
CC(=O)c1cccc(Nc2cc(C)nc3c(C)cccc23)c1,x,x,0,-11,x,50*
Cc1cc2c(cc1C)C(c1ccccc1OC(C)C)CC(=O)N2 (stereo not drawn),x,x,x,x,x,52*
O=C1CCC/C1=C/Nc1ccc(Cl)cc1,1.5,114,1,-11,12,31
C/C(=N\Nc1ccc(C(F)(F)F)cn1)c1ccncc1,1.8,134*,0,-15,30,29
[S-]c1nnc(-c2ccc(Br)cc2)n1-c1ccccc1.[Zn+2],x,x,x,x,x,-2
CN(C)Cc1c(-c2ccc(Cl)cc2)nc2ccccn12,2.9,141*,0,-22,65,8
O=c1[nH]c2ccccc2cc1-c1nnn(-c2ccc(Cl)c(Cl)c2)n1,x,x,x,x,x,20
O=C(c1ccco1)N1CCN(C(=S)Nc2cccc([N+](=O)[O-])c2)CC1,0.95,106,1,-14,25,-4
SMILES,NF-kB neuron act,STAT1 activator,PERK inh,MDM2 E3 inh,APP 5'UTR act,AHR act
COc1cc(-c2nc3ccc(C)cn3c2NCc2ccccc2)ccc1-c1cccc(Cl)c1,x,x,x,x,x,73*
Cc1cc(C)n(-c2ccc(-n3ccnc3)nn2)n1,1.2,95,-1,-5,5,5
Cc1cc(OCc2ccc(C(=O)NN=C3CCCC3)cc2)ccc1Cl,1.3,130*,0,9,-20,26
Cc1ccc(-n2c(SCC(=O)NCCN3C(=O)CSC3=O)nnc2-c2ccccc2)cc1,1.1,104,-1,-51,-1,0
COc1cc(OC)cc(C(=O)Nc2ccccc2N2CCOCC2)c1,0.88,99,-1,-19,-7,61*
Cc1ccc(NC(=O)c2cccs2)cc1NC(=O)c1cccc(F)c1,x,x,x,x,x,64*
Oc1ccc(Cl)cc1C1=NNC(c2ccc(Cl)cc2)C1 (stereo not drawn),1.3,130*,0,-5,55,77*
O=C(COC(=O)c1cc([N+](=O)[O-])ccc1NCCO)c1ccccc1,0.91,98,0,-4,11,17
Cc1ccsc1-c1ccnc(-n2cccc2)n1,0.71,105,1,-32,8,67*
Nc1ccc2nc(SCC(=O)c3ccccc3)sc2c1,x,x,x,x,x,49*
COc1cccc2c1OCC/C2=N\NC(=O)COc1ccccc1C,1.2,112,1,5,33,48*
C=CCNc1sc(C(=O)c2ccc(C)cc2)c(N)c1C#N,1.1,95,0,-3,9,43
COc1ccc2[nH]c3c(N4CCC(O)(c5cccc(C(F)(F)F)c5)CC4)ncnc3c2c1,0.62,88,-1,-10,-10,68*
CC(C)c1ccc(-n2nc3ccc(N)cc3n2)cc1,4.9*,84,1,-32,117,58*
COc1ccc(-n2c(=S)[nH]c3cc(C(=O)NCc4cccnc4)ccc3c2=O)cc1,x,x,x,x,x,-2
Clc1ccc(-c2nc(C3CCCCC3)no2)cc1,1.9,132*,2,-12,108,3
O=C(Nc1ccccc1)c1ccc2ccccc2n1,6.6*,123,-1,-28,179*,43
CCN(C(=O)CSc1nc(C)nc2sc(C)c(C)c12)c1ccc(F)cc1,x,x,x,x,x,0
O=Cc1c(OCc2ccccc2)ccc2ccccc12,1.9,134*,0,-4,50,8
Cc1ccc(CSc2nnc(-c3cccnc3)n2N)cc1,1.2,104,1,-8,5,1
COc1ccc(C2=NOC(C)(c3nnc(-c4ccc(Cl)cc4)o3)C2)cc1 (stereo not drawn),x,x,x,x,x,0
CN1CC(=O)N2[C@H](c3ccc4c(c3)OCO4)c3[nH]c4ccccc4c3C[C@@H]2C1=O,x,x,1,x,x,0
COc1ccccc1CC(=O)O/N=C(\N)c1ccccn1,x,x,2,-5,x,-2
COc1ccc(C(=O)O/N=C(\C)c2nccs2)cc1,1.2,112,0,0,20,0
N#C/C(=C(/O)CSc1ccccn1)c1nc2ccccc2s1,1.2,101,-1,24,3,51*
SMILES,NF-kB neuron act,STAT1 activator,PERK inh,MDM2 E3 inh,APP 5'UTR act,AHR act
O=C(NCc1ccccc1)c1csc(-c2cccnc2)n1,x,x,0,-3,x,67*
O=C(NNC(=S)NCC1CCCO1)c1cc(Br)ccc1Cl (stereo not drawn),x,x,x,x,x,6
COc1ccc(/C=C/C(=O)c2ccc[nH]2)cc1OC,2.6,130*,2,-6,53,12
COc1cccc(CN(C)CC(=O)Nc2cccc3ccccc23)c1,1.1,98,1,-10,6,16
Nc1cc(-c2ccc(Cl)cc2)nn1S(=O)(=O)c1ccc(Cl)cc1,1.3,95,0,-12,5,4
Cc1cc(OCC(=O)NCc2ccncc2)c2c(C)c(C)c(=O)oc2c1,x,x,x,x,x,32
